Columns and labels:
CEM-SS [1] = assay: Effective concentration of compound against HIV-1 LAI strain in CEM-SS cells; assay type: functional, cell-based; conditions: Homo sapiens
How it was run: (§1)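 CEM-SS cells infected with HIV-1 LAI. Virus replication followed by reverse transcriptase activity measurement. EC50 is the concentration inhibiting 50% of virus replication. Relative potency is the ratio to AMD3100.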

[2] = (§2) Concentration of compound causing 50% death of uninfected cells; assay type: ADME, cell-based; conditions: human
How it was run: (§3)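 Uninfected cells of each line (CEM-SS, MT4 or PBMC) exposed to compound; CC50 taken as the concentration causing 50% death of uninfected cells.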

CEM-SS [3] = assay: Potency of compound against HIV-1 LAI strain in CEM-SS cells relative to AMD3100; assay type: functional, Homo sapiens; how it was run: as §1
[4] = as §2; assay type: cell-based; conditions: human, CEM-SS cells (uninfected); how it was run: as §3
PBMC [5] = assay: Effective concentration of compound against HIV-1 89.6 strain in PBMC cells; assay type: functional, cell-based; conditions: Homo sapiens
How it was run: (§4)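 PBMC infected with dual-tropic HIV-1 89.6. Virus growth measured by reverse transcriptase activity. EC50 is the concentration protecting 50% of infected cells. Relative potency is expressed against AMD3100.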

GHOST CCR5 = assay: Inhibitory concentration of compound against HIV-1 Ba1 strain in GHOST CCR5 cell line; assay type: functional, cell-based; conditions: Homo sapiens
How it was run: (§5)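 GHOST osteosarcoma cells express CD4, CXCR4 or CCR5 plus an HIV-2 LTR-GFP reporter, grown in Dulbecco medium with 10% FCS. Seeded at 2.5 10⁵ per well; 24 h later pretreated with compound for 1 h at 37 °C. Infected with HIV-1 Lai (CXCR4) or Bal (CCR5), 2 h adsorption, washed, cultured 48 h with drug. GFP+ cells counted by flow cytometry; IC50 from median-effect plot.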

MT4 [6] = assay: Effective concentration of compound against HIV-1 IIIB strain in MT-4 cells; assay type: functional, cell-based; conditions: Homo sapiens
How it was run: (§6)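 MT4 cells infected with HIV-1 IIIB. Virus-induced cytopathogenic effect scored. EC50 is the concentration protecting 50% of infected cells against cytopathogenicity. Relative potency is expressed against AMD3100.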

GHOST CXCR4 [7] = assay: Potency of compound against HIV-1 LAI strain in GHOST CXCR4 cell line relative to AMD3100; assay type: functional, Homo sapiens; how it was run: as §5
MT4 [8] = assay: Potency of compound against HIV-1 IIIB strain in MT-4 cells relative to AMD3100; assay type: functional, Homo sapiens; how it was run: as §6
GHOST CXCR4 [9] = assay: Inhibitory concentration of compound against HIV-1 LAI strain in GHOST CXCR4 cell line; assay type: functional, cell-based; conditions: Homo sapiens; how it was run: as §5
PBMC [10] = assay: Potency of compound against HIV-1 89.6 strain in PBMC cells relative to AMD3100; assay type: functional, Homo sapiens; how it was run: as §4

Structure (SMILES) | EC50 (CEM-SS [1]) [nM] | CC50 ([2]; MT4 cells (uninfected)) [nM] | CC50 ([2]; PBMC (uninfected)) [nM] | Relative potency (CEM-SS [3]) | CC50 [4] [nM] | EC50 (PBMC [5]) [nM] | IC50 (GHOST CCR5) [nM] | EC50 (MT4 [6]) [nM] | Relative potency (GHOST CXCR4 [7]) | Relative potency (MT4 [8]) | IC50 (GHOST CXCR4 [9]) [nM] | Relative potency (PBMC [10])
CCOC(=O)CCCCN1CCCN(Cc2ccc(CN3CCCNCCNCCCNCC3)cc2)CCNCCCNCC1 | 910 | > 100000 | > 100000 | ~7 | > 100000 | 25 | > 50000 | 690 | ~7 | ~10 | 7.1 | ~7
CCCCCCCCCCCCCC(=O)N[C@@H](CCCCNC(=O)CCCCN1CCCN(Cc2ccc(CN3CCCNCCNCCCNCC3)cc2)CCNCCCNCC1)C(=O)N[C@@H](CO[C@@H]1O[C@@H](CO)[C@H](O)[C@H](O)[C@@H]1O)C(=O)O | 5200 | > 50000 | > 28000 | ~40 | > 50000 | 470 | > 50000 | 2800 | ~90 | ~45 | 86 | ~125
CCCCCCCCCCCCCC(=O)N[C@@H](CCCCNC(=O)CCCCN1CCCNCCN(Cc2ccc(CN3CCCNCCNCCCNCC3)cc2)CCCNCC1)C(=O)N[C@@H](CO[C@@H]1O[C@@H](CO)[C@H](O)[C@H](O)[C@@H]1O)C(=O)O | 6000 | > 100000 | > 10000 | ~50 | > 100000 | 250 | > 10000 | 2900 | ~20 | ~45 | 21 | ~65
CCCCCCCCCCCCCC(=O)N[C@@H](CO[C@@H]1O[C@@H](CO)[C@H](O)[C@H](O)[C@@H]1O)C(=O)O | 10000 | > 100000 | – | – | > 100000 | – | – | > 100000 | – | – | – | –
c1cc(CN2CCCNCCNCCCNCC2)ccc1CN1CCCNCCNCCCNCC1 [PLERIXAFOR] | 127 | > 10000 | > 10000 | – | > 10000 | 3.8 | > 5000 | 65 | – | – | 0.95 | –
Cc1cn([C@H]2C[C@H](N=[N+]=[N-])[C@@H](CO)O2)c(=O)[nH]c1=O [ZIDOVUDINE] | 6.3 | – | – | – | – | 24 | – | 9.9 | – | – | – | –
